Data set [1] in a line: Chemical stability assessed as compound remaining after proteolytic cleavage after 2 hrs in presence of chymotrypsin. The following applies: read-out: Stability. In kind it is physicochemical. In short, it runs like this:
(§1)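 Each peptide at 0.76 mg/mL was incubated in PBS with 0.1 mg/mL chymotrypsin. Intact-peptide peak area was compared with an equivalent sample incubated in PBS alone.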

Data set [2] is described as follows: Chemical stability assessed as compound remaining after proteolytic cleavage after 20 hrs in presence of chymotrypsin. The data set is classed as physicochemical. Conditions: read-out: Stability. A digest of the protocol:
as §1

Data set [3] in a line: Inhibition of amyloid beta (1 to 40) aggregation assessed as inhibition of protofbril formation. A digest of the protocol:
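Lyophilised Aβ1-40 was incubated in 30 mM Tris/HCl pH 7.4 at 20 °C, with or without a 10-fold molar excess of inhibitor. Aliquots taken at 30 min and 24 h were frozen, lyophilised, gold sputter-coated and imaged by scanning electron microscopy for protofibrils.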

Data set [4] in a line: Inhibition of amyloid beta (1 to 40) fibril formation by thioflavin T fluorescent dye assay. A digest of the protocol: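 Aβ1-40 fractions were dissolved in 30 mM Tris/HCl pH 7.4 at 20 °C, with or without a 10-fold molar excess of inhibitor. Aliquots taken at 0.5, 1.5, 6, 8, 15 and 24 h went into ThT in 50 mM Tris/HCl pH 8.0. Fluorescence was read at 485 nm (excitation 450 nm) at 20 °C. Percent inhibition is relative to the parent pentapeptide. Three experiments, each sample in triplicate.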

Active and inactive are the calls of the source. The calls are words filed in the database; no cut-off is given here. Residues, ends and D or L forms follow the SMILES beside them.

Regarding `CC(=O)N[C@@H](CC(C)C)C(=O)N1CCC[C@H]1CS(=O)(=O)N[C@@H](Cc1ccccc1)C(=O)N[C@@H](Cc1ccccc1)C(=O)N[C@@H](CC(=O)O)C(N)=O`, in data set [1], the remaining at 2 h worked out at 35%. In addition, in data set [2], the remaining at 20 h was 15%.

Take `CC(C)C[C@H](NS(=O)(=O)CCN(C)C)C(=O)N1CCC[C@H]1C(=O)N[C@@H](Cc1ccccc1)C(=O)N[C@@H](Cc1ccccc1)C(=O)N[C@@H](CC(=O)O)C(N)=O` (HELM PEPTIDE1{[CN(C)CCS(=O)(=O)[*:2]].L.P.F.F.D.[am]}$$$$V2.0): the remaining at 2 h in data set [1] worked out at 70%. The remaining at 20 h in data set [2] turned out to be 55%. In addition, the result in data set [3] and in data set [4] was Active.

With `CC(=O)N[C@@H](CC(C)C)C(=O)N1CCC[C@H]1CC(=O)N[C@@H](Cc1ccccc1)C(=O)N[C@@H](Cc1ccccc1)C(=O)N[C@@H](CC(=O)O)C(N)=O` (HELM PEPTIDE1{[ac].L.[O=C(C[C@@H]1CCCN1[*:1])[*:2]].F.F.D.[am]}$$$$V2.0), in data set [1], the remaining at 2 h was 35%. Moreover, the remaining at 20 h in data set [2] was 15%.

Regarding `CC(=O)N[C@@H](CC(C)C)C(=O)N1CC[C@H]1C(=O)N[C@@H](Cc1ccccc1)C(=O)N[C@@H](Cc1ccccc1)C(=O)N[C@@H](CC(=O)O)C(N)=O` (HELM PEPTIDE1{[ac].L.[O=C([C@@H]1CCN1[*:1])[*:2]].F.F.D.[am]}$$$$V2.0), the remaining at 2 h in data set [1] stood at 35%. Also, the remaining at 20 h in data set [2] is 15%. Further, the outcome in data set [4] was Active.

In the case of `CC(=O)N[C@@H](CC(C)C)C(=O)N1C[C@@H](c2ccccc2)[C@@H]1C(=O)N[C@@H](Cc1ccccc1)C(=O)N[C@@H](Cc1ccccc1)C(=O)N[C@@H](CC(=O)O)C(N)=O` (HELM PEPTIDE1{[ac].L.[O=C([C@H]1[C@H](c2ccccc2)CN1[*:1])[*:2]].F.F.D.[am]}$$$$V2.0), the remaining at 2 h in data set [1] came out at 35%. Also, in data set [2], the remaining at 20 h amounted to 15%.

For the molecule Ac-LPFFD-NH2, the remaining at 2 h in data set [1] came out at 12%.

For Ac-LPFFDLPFFD-NH2, the remaining at 2 h in data set [1] worked out at 22%. The result in data set [4] was Active.

Source of the values: ChEMBL document CHEMBL1154492, “Synthesis and activity of fibrillogenesis peptide inhibitors related to the 17-21 beta-amyloid sequence” (Eur J Med Chem, 2009).
